Laboratory results reported in ChEMBL document CHEMBL4610001 (J Med Chem, 2020).
Activity calls are given as the source filed them. No cut-off for these calls is given here.

Assays:
[1] = biological target: T1, Lysophosphatidic acid receptor 1 (Homo sapiens, UniProt Q92633); assay: Agonist activity at LPA1 receptor (unknown origin) stably expressed in rat RH7777 cells assessed as increase in intracellular calcium level at 10 uM by Fluo-4 NW dye based fluorescence assay; type: functional, cell-based
T1 sequence (Q92633 whole entry): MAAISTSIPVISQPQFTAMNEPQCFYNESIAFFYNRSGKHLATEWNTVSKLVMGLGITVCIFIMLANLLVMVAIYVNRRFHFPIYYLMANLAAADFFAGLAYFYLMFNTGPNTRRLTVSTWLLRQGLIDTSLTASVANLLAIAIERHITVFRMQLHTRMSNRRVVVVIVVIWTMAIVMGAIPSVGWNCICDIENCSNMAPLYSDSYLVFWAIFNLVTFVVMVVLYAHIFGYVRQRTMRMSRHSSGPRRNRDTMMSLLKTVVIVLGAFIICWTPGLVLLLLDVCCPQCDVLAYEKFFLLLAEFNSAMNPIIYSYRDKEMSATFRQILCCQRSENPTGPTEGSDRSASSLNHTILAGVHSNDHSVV
Method in brief: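 LPA1-stably transfected RH7777 hepatoma cells on poly-D-lysine, 50000 cells/well, cultured overnight. Loaded with Fluo-4 NW plus […] for 30 min at 37°C, then 30 min at rt. Compound added at 120 s of a 240 s read (ex 494/em 525 nm). Response taken as maximum minus baseline, relative to the 10 μM LPA control; ionomycin 10 μM also included. Run in triplicate.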

[2] = biological target: T1, Lysophosphatidic acid receptor 1; assay: Agonist activity at recombinant human full-length LPA1 receptor expressed in dhfr- deficient CHO cells assessed as increase in intracellular calcium flux measured for 1 min by fluo-3AM dye based FLIPR assay; type: functional, cell-based
[3] = biological target: T1, Lysophosphatidic acid receptor 1; assay: Agonist activity at LPA1 receptor (unknown origin) stably expressed in rat RH7777 cells assessed as increase in intracellular calcium level by Fluo-4 NW dye based fluorescence assay; type: functional, cell-based
[4] = Stability of the compound in PBS at pH 7.4 assessed as parent compound remaining incubated up to 8 hrs by HPLC-MS; type: physicochemical; conditions: read-out: Stability
Method in brief: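 Compound from a 25 mM DMSO stock was diluted into PBS pH 7.4 and kept at rt. Parent compound remaining at each time point was measured by HPLC-MS in SIM mode, with peak area normalised to an internal standard.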

[5] = Stability of the compound in culture medium assessed as parent compound remaining incubated for up to 8 hrs by HPLC-MS; type: physicochemical; conditions: read-out: Stability
Method in brief: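 Compound from a 50 mM DMSO stock was added to culture medium pre-warmed to 37°C and incubated at 37°C. Aliquots were quenched in cold acetonitrile, iced 10 min and centrifuged. Supernatants were analysed by HPLC-MS in SIM mode, with peak area normalised to an internal standard.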

[6] = biological target: Lysophosphatidic acid receptor 1 (Rattus norvegicus) (UniProt P61794); assay: Agonist activity at LPA1 receptors in Wistar rat DRG neurons assessed as increase in calcium influx at 500 nM measured after 10 secs in presence of capsaicin by Fluo-4 NW dye based inverted microscopic method; type: functional
Lysophosphatidic acid receptor 1 (Rattus norvegicus), sequence (P61794 whole entry, the tested form may be a part): as the sequence (Q92633 whole entry) above, with I4A, I8S, P22Q, H40Y, I61V, E193D, N194H, I269V, S331N, T335N counted along it

[7] = biological target: T1, Lysophosphatidic acid receptor 1; assay: Binding affinity to LPA1 receptor (unknown origin) by cell-based backscattering interferometry
[8] = biological target: Lysophosphatidic acid receptor 1 (Rattus norvegicus) (UniProt P61794); assay: Agonist activity at LPA1 receptors in Wistar rat DRG neurons assessed as increase in calcium influx at 10 uM measured after 10 secs in presence of capsaicin by Fluo-4 NW dye based inverted microscopic method; type: functional
Method in brief: (§1)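 DRG neurons from 3–5-day-old Wistar rats were collagenase-digested and cultured 48 h with NGF. Cells loaded with 5 μM Fluo-4AM and 0.02% pluronic in HEPES-buffered HBSS pH 7.4 for 1 h at 37°C, then perfused at rt. Compound given at 10 μM final (from 10 mM DMSO stock) as 10 s pulses. Capsaicin and 40 mM KCl (10 s, viability) also applied. Signal is peak minus baseline fluorescence; a response is >20% over baseline.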

[9] = biological target: Lysophosphatidic acid receptor 1 (Rattus norvegicus) (UniProt P61794); assay: Induction of LPA1 receptor desensitization in Wistar rat DRG neurons assessed as reduction in calcium influx at 10 uM treated twice after 10 secs in presence of capsaicin by Fluo-4 NW dye based inverted microscopic method; type: functional; method in brief: as §1
[10] = biological target: Lysophosphatidic acid receptor 1 (Rattus norvegicus) (UniProt P61794); assay: Agonist activity at LPA1 receptors in Wistar rat DRG neurons assessed as increase in neuronal activity at 10 uM incubated for 15 secs in presence of capsaicin by Microelectrode Array
Method in brief: (§2)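 Neonatal Wistar rat DRG neurons, cultured 48 h on poly-L-lysine/laminin-coated 60-electrode MEA chips. Compound perfused at 10 μM final for 15 s at 2 mL/min. Extracellular activity recorded at 25 kHz; output is mean spike frequency.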

[11] = biological target: Lysophosphatidic acid receptor 1 (Rattus norvegicus) (UniProt P61794); assay: Induction of LPA1 receptor desensitization in Wistar rat DRG neurons assessed as reduction in neuronal activity at 10 uM treated for 15 secs twice with 4 mins interval in presence of capsaicin by microelectrode Array; method in brief: as §2
[12] = biological target: Lysophosphatidic acid receptor 1 (Rattus norvegicus) (UniProt P61794); assay: Agonist activity at LPA1 receptors in Wistar rat DRG neurons assessed as increase in neuronal activity at 10 uM incubated for 15 secs in presence of capsazepine by Microelectrode Array; method in brief: as §2
[13] = biological target: Lysophosphatidic acid receptor 1 (Rattus norvegicus) (UniProt P61794); assay: Induction of LPA1 receptor desensitization in Wistar rat DRG neurons assessed as reduction in neuronal activity at 10 uM treated for 15 secs twice with 4 mins interval in presence of capsazepine by microelectrode Array; method in brief: as §2

For `CCCCCCCC/C=C\CCCCCCCC(=O)NC[C@H](CC(F)(C(=O)O)C(=O)O)OC`, which Activity [1] is on record?
The Activity was “inactive”.

For `CCCCCCCC/C=C\CCCCCCCC(=O)OC[C@@H]1CC(C(=O)O)C(=O)O1` (stereo partly drawn), which Activity [1] is on record?
The Activity was “inactive”.

With `CC1CCC2(C)c3[nH]c4ccccc4c3CCN2C1` (stereo not drawn) as the compound, how does the EC50 [2] read?
The EC50 was 3.6 µM.

Which Activity [1] does the source give for `O=C(CCCCCCCCCCc1ccccc1)O[C@H](CBr)COP(=O)(O)O` here?
Its Activity is “inactive”.

For `O=C(CCCCCCCCCc1ccccc1)OC[C@@H]1CC(F)(C(=O)O)C(=O)O1` (stereo partly drawn), which Activity [1] is on record?
The Activity was “inactive”.

For `O=C(CCCCCCc1ccc(-c2ccccc2)cc1)OC[C@@H](O)COP(=O)(O)O`, which Activity [1] is on record?
Its Activity is “inactive”.

With `CCCCCCCC/C=C\CCCCCCCC(=O)OC[C@@H](O)Cc1nnn[nH]1` as the compound, how does the Activity [1] read?
Its Activity is “inactive”.

With `CCCCCCCC/C=C\CCCCCCCC(=O)O[C@H](CBr)COP(=O)(O)O` as the compound, how does the EC50 [3] read?
The EC50 was 3.2 µM.

Which Activity [1] does the source give for `CCCCCCCC/C=C\CCCCCCCC(=O)OC[C@@H](O)COCC(=O)O` here?
Its Activity is “inactive”.

For `O=C(CCCCCCCCc1ccccc1)O[C@H](CBr)COP(=O)(O)O`, which Activity [1] is on record?
Its Activity is “inactive”.

For `O=C(CCCCCCc1ccccc1)OC[C@@H](O)COP(=O)(O)O`, which Activity [1] is on record?
Its Activity is “inactive”.

Which Activity [1] does the source give for `CCCCCCCC/C=C\CCCCCCCC(=O)OCCCC(C(=O)O)C(=O)O` here?
The Activity was “inactive”.

With `CCCCCC/C=C\CCCCCCCC(=O)OC[C@@H]1C[C@](F)(C(=O)O)C(=O)O1` as the compound, how does the Activity [1] read?
The Activity was “inactive”.

Which EC50 [3] does the source give for `O=C(CCCCCCCCCCCCc1ccc(-c2ccccc2)cc1)OC[C@@H](O)COP(=O)(O)O` here?
The EC50 was 19 µM.

For `O=C(CCCCCCCCCc1ccccc1)O[C@H](CBr)COP(=O)(O)O`, which remaining at 8 h [4] is on record?
The remaining at 8 h was > 85%.

What about the remaining at 8 h [5] of the same compound?
The remaining at 8 h was > 85%.

With `O=C(CCCCCCCCCCCCCCc1ccccc1)OC[C@@H](O)COP(=O)(O)O` as the compound, how does the Activity [1] read?
Its Activity is “inactive”.

For `CCCCCCCCCC/C=C\CCCCCCCC(=O)OC[C@@H](O)COP(=O)(O)O`, which Activity [1] is on record?
Its Activity is “inactive”.

For `CCCCCCCC/C=C\CCCCCCCC(=O)OCCCC(F)(C(=O)O)C(=O)O`, which Activity [1] is on record?
Its Activity is “inactive”.

With `CCCCCC/C=C\CCCCCCCC(=O)O[C@H](CBr)COP(=O)(O)O` as the compound, how does the Activity [1] read?
The Activity was “inactive”.

Which Activity [6] does the source give for `COc1cc(CNC(=O)CCCC/C=C/C(C)C)ccc1O` here?
Its Activity is “Active”.

With `CO[C@H](COC(=O)CCCCCCCCCc1ccccc1)CC(F)(C(=O)O)C(=O)O` as the compound, how does the Activity [1] read?
Its Activity is “inactive”.

For `CCCCCCCC/C=C\CCCCCCCC(=O)OC[C@@H](O)COP(=O)(O)O` [LYSOPHOSPHATIDIC ACID], which EC50 [3] is on record?
Its EC50 is 0.83 µM.

And the Kd [7]?
Its Kd is 0.0056 µM.

What about the Activity [8] of the same compound?
The Activity was “Active”.

And the Activity [9]?
Its Activity is “Active”.

And the Activity [10]?
The Activity was “Active”.

And the Activity [11]?
Its Activity is “Active”.

And the Activity [12]?
The Activity was “Active”.

What about the Activity [13] of the same compound?
The Activity was “Active”.

With `CCCCCC/C=C\CCCCCCCC(=O)OC[C@@H]1C[C@@](F)(C(=O)O)C(=O)O1` as the compound, how does the Activity [1] read?
Its Activity is “inactive”.

With `CCCCCCCC/C=C\CCCCCCCC(=O)OC[C@@H](O)COc1ccc(B(O)O)cc1` as the compound, how does the Activity [1] read?
The Activity was “inactive”.

With `O=C(CCCCCCCc1ccccc1)OC[C@@H](O)COP(=O)(O)O` as the compound, how does the Activity [1] read?
Its Activity is “inactive”.
